# Hits are enriched below; roughly 1.9% of the tested compounds scored in any of these assays.
# HEK293 NFkB inh: inhibitors of PMA/ionomycin-induced NF-kB reporter, primary screen, antigen receptor NF-kB inhibitor project, cell-based, HEK-293 luciferase reporter, luminescence | HEK-293 NF-kB luciferase reporter | 62,000 tested, 0.21% active | inhibition, % at 3 µM;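 active = inhibition above the mean of all tested compounds plus 3 SD, cut at about 40% in these data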;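 also: 0% = stimulated DMSO wells and 100% = 10 µM reference inhibitor 5653914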
#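 Material: HEK-293 cells with stable firefly luciferase reporter driven by four HIV NF-kB elements / Also added: PMA plus ionomycin mix as NF-kB-activating stimulus / Compound dosing: 3 µM once, 0.30% DMSO / Times: 1 h pretreatment, 16 h stimulation, 37 °C / Signal: luminescence / Evaluation: per-plate % inhibition versus controls / Benchmarks: DMSO and 10 µM reference inhibitor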
# SK-BR-3 tox 24h: SK-BR-3 proliferation inhibitors, primary screen, cell-based, human, 24 h. SK-BR-3 viability, CellTiter-Glo ATP luminescence; active compounds read low. 41,000 tested, 0.47% active. AID 847, 2007. viability, % at 10 µM;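 active = viability at or below the median of all test compounds minus 3 SD, in both replicates if run twice, cut at about 45% in these data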;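 also: 100% = median untreated cell wells and 0% = median positive control drug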
# mHtt clearance: clearance of mutant huntingtin inclusions, primary screen, imaging, HeLa Exon1htt(103Q)mCFP, confocal imaging | aggregate imaging; zero = plate's median compound well | inhibition, % at 1.5 µM | 47,000 tested, 0.42% active | AID 853, 2007;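 active = inhibition of aggregate fluorescence above about 70%, also judged a hit by eye on the cell image, limit read from the data, passing the limit was not always enough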;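 also: cells exposed to compound for three days before fixation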
# Jurkat viability: cytotoxicity toward Jurkat T cells, primary screen, cytotoxicity control, cell-based, Jurkat E6.1, 60K MLSMR library; Jurkat E6.1 viability, ATP luminescence, 48 h; inhibition, % at 4 µM; 56,000 tested, 1.2% active; AID 463, 2006;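 active = inhibition above the mean inhibition of all tested compounds plus 3 SD, cut at about 28% in these data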
# Her2 expr inh: inhibitors of Her2 protein expression, primary screen, SKBR-3 cells, AlphaScreen, 66K library. SKBR-3 HER2 protein level, 18-24 h; active compounds read low. HER2 level % of control, % at 10 µM. 65,000 tested, 0.69% active. Receptor tyrosine-protein kinase erbB-2 (Homo sapiens), P04626;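 active = HER2 level under 5% of the carrier-only control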;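 also: 100% = DMSO carrier and 0% = 500 nM PU-H71 HSP90 inhibitor; lower value means stronger loss of Her2 protein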
# Numbers without * were called inactive; ? = inconclusive; . = no result given.
SMILES,HEK293 NFkB inh,SK-BR-3 tox 24h,mHtt clearance,Jurkat viability,Her2 expr inh
COc1cccc(Oc2cnc(N)nc2-c2ccc(OC)cc2O)c1,43*,147,-116,91*,104
O=C(N/C(=C/c1ccc(Br)cc1)c1nc2ccccc2[nH]1)c1ccco1,.,.,80*,.,.
CCc1ccc(-c2nc(CN3CCCC(C(=O)NCCc4ccc(OC)c(OC)c4)C3)c(C)o2)cc1 (configuration not stated),-1,.,4,3,-23*
CCCCC(=O)C1=C(N2CCCC2)CC(C)(C)CC1=O,.,.,72*,.,.
O=C1CCC(C(=O)NC2(C(=O)NC3CCCCC3)CCCCC2)N1 (configuration not stated),-3,28*,11,.,96
O=C(NCc1cccc(F)c1)c1noc2c1CCCC2,9,.,.,60*,78
COc1ccc(CNC(=O)C2CCCN2S(=O)(=O)c2ccc(S(=O)(=O)N(C)C)cc2)cc1 (configuration not stated),8,33*,.,2,96
c1cnc(-c2nnc3n2CCCCC3)cn1,18,.,13,1,-16*
COc1ccc(Nc2nc(C)cc(C)c2C(N)=O)c(OC)c1,6,94,-19,-2,83
CCn1c(SCC(=O)N2CCOCC2)nc2sc3c(c2c1=O)CCCC3,.,93,.,.,78
COc1ccccc1C(=O)N1CCN(c2cccc(C(F)(F)F)c2)CC1,12,.,52,82*,77
CCc1cccc(NC(=O)CN(c2ccc(OC)cc2)S(=O)(=O)c2c(C)n[nH]c2C)c1,4,70,.,-3,76
COc1ccc(OC)c(C(=O)CSc2nnc(Cc3cccs3)n2CCc2ccccc2)c1,.,.,42,.,.
Fc1ccc(CNc2nc3ccccc3n3cnnc23)cc1,.,.,44,.,.
Cc1cc(NC(=O)CSc2cn(CCNC(=O)c3ccccc3)c3ccccc23)no1,8,.,?,-8,102
Cc1ccc(-c2csc3ncnc(SCC(=O)c4ccc5c(c4)OCCO5)c23)cc1,.,.,5,.,.
CCOC(=O)c1c(C)oc2c1c(C(c1cccnc1)N1CCN(C)CC1)c(O)c1ccccc12 (configuration not stated),18,.,.,6,-16*
Cc1ccc(N(C(=O)C2CCC(=O)N2)C2(C(=O)NC3CCCCC3)CCCCC2)cc1 (configuration not stated),14,86,.,.,87
[N-]=[N+]=CC(=O)CCCN1C(=O)c2ccccc2C1=O,9,87,.,-1,101
CCc1nc(C)ccc1OCC(=O)O,6,.,.,1,142
CCOC(=O)c1ccc(CNC(=O)c2cc(C(C)(C)C)oc2C)o1,14,104,-39,2,105
COc1cc(OC)cc(C(=O)NCCNC(=O)c2ccco2)c1,.,.,6,.,.
CCC(=O)Nc1nc2ccccc2n1Cc1ccc(C)cc1,7,.,-39,76*,100
Cc1ccc(Cl)cc1N1CCN(Cc2nc3c(c(=O)[nH]c(=O)n3C)n2CCc2ccccc2)CC1,16,.,-34,3,45
CCN(CC)c1ccc(/C=C(/C#N)c2nc3ccccc3[nH]2)c(OC(C)C)c1,.,.,46,.,.
SMILES,HEK293 NFkB inh,SK-BR-3 tox 24h,mHtt clearance,Jurkat viability,Her2 expr inh
Cc1cccn2c(=O)c3cc(C(=O)NCCCN4CCCC4=O)n(C)c3nc12,4,86,-54,-3,74
O=C(O)C1C2C=CC(C2)C1C(=O)N1CCOCC1 (configuration not stated),20,105,.,4,97
O=C(CSc1nc2cc(Cl)ccc2s1)c1ccco1,8,72,.,.,-1.4*
CCN(CC)S(=O)(=O)c1ccc2oc(C(=O)NCc3ccc(C)cc3)c(C)c2c1,.,.,-52,.,.
CC(O)CNc1nc2c(c(=O)n(C)c(=O)n2C)n1Cc1cccc(Br)c1 (configuration not stated),6,86,2,28*,85
O=C(NCc1cccnc1)c1c[nH]c2cc3c(cc2c1=O)OCCO3,8,85,.,94*,61
CCOc1ccccc1N(CC(=O)N1CCOCC1)S(=O)(=O)c1ccccc1,5,91,-5,2,-21*
O=C(Cc1ccc(Cl)cc1)Nc1ccc2oc(-c3ccncc3)nc2c1,4,34*,-10,0,21
CCSc1nc(-c2ccco2)ccc1C#N,7,90,.,7,39
